Experiment [1] has as its system Mycobacterium tuberculosis variant bovis. Description: Antibacterial activity against Mycobacterium bovis BCG ATCC 35734 assessed as inhibition of bacterial growth incubated upto 3 weeks hrs by resazurin dye based double-dilution method. Format: functional. The note with it: BCG ATCC 35734, 504 h. The essentials:
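Double-dilution broth MIC. Media: M. smegmatis, Mueller-Hinton; M. abscessus, 7H9 + 0.05% Tween80 + 0.4% glycerol; mc²6230, 7H9 + 0.05% tyloxapol, 0.5% glycerol, 10% OADC, 0.2% casamino acids, 24 µg/mL pantothenate; other mycobacteria, 7H9 + 0.05% Tween80, 0.4% glycerol, 10% ADC. Inoculum from agar set to 0.5 McFarland, then diluted 1:100.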
A general note: The colour change of resazurin is a common sign of viable cells or microbes.

Experiment [2] has the same test system. Description: Antibacterial activity against Mycobacterium bovis BCG ATCC 35734 in presence of clarithromycin by checkerboard assay. Type of experiment: functional, organism-based. The essentials:
(§1)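 Checkerboard in 96-well plates. Antibiotic two-fold serially diluted along columns, haloperidol derivative two-fold along rows. Bacteria prepared as for the MIC determination. MICs alone and in combination used to calculate FICI. At least duplicate independent trials.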

Experiment [3] has the same test system. Nature of the experiment: Antibacterial activity against Mycobacterium bovis BCG ATCC 35734 in presence of clofazimine by checkerboard assay. Format: functional, organism-based. The essentials: as §1
Experiment [4] has the same test system. Description: Synergistic antibacterial activity against Mycobacterium bovis BCG ATCC 35734 in presence of spectinomycin by checkerboard assay. Type of experiment: functional, organism-based. Put shortly: as §1

In brackets after ≈: the same amount, converted by molar mass. Activity calls are given as the source filed them. The calls are words filed in the database; no cut-off is given here.

The results in this text go back to ChEMBL document CHEMBL5107950, “Structure-based design of haloperidol analogues as inhibitors of acetyltransferase Eis from Mycobacterium tuberculosis to overcome kanamycin resistance” (RSC Med Chem, 2021).

One may read the MIC as the lowest concentration found to suppress growth. With `Fc1ccc(OCCCN2CCC(c3ccccc3)CC2)cc1`, the MIC in experiment [1] was more than 62.5 µM.
Turning to `NNC(=O)c1ccncc1` [ISONIAZID], the MIC in experiment [1] was not above 1 µM.
Same read-out and setting: the same measure for `O=C(CCCN1CCC(O)(c2ccc(F)cc2)CC1)c1ccc(F)cc1`: more than 62.5 µM; for `O=C(CCCN1CCC(O)(c2ccc(F)cc2)CC1)c1ccccc1`: more than 62.5 µM.
With `O=C(CCCN1CCC(O)(c2ccc(Cl)cc2)CC1)c1ccc(Cl)cc1` [CHLOROHALOPERIDOL], the minimum inhibitory concentration (MIC) in experiment [1] came out at 62.5 µM (≈ 24.5 µg/mL). For the same molecule, the outcome in experiment [2], in experiment [3] and in experiment [4] was Active.
With `COc1ccc(C(=O)CCCN2CCC(O)(c3ccc(F)cc3)CC2)cc1`, the MIC in experiment [1] was more than 62.5 µM.
Still for that read-out and setting: the same measure for `O=C(CCCN1CC=C(c2ccc(Cl)cc2)CC1)c1ccc(F)cc1`: 15.6 µM (≈ 5.58 µg/mL).
Turning to `O=C(CCCN1CCC(O)(c2ccc(Br)cc2)CC1)c1ccc(Cl)cc1`, the MIC in experiment [1] came to 15.6 µM (≈ 6.81 µg/mL). For the same molecule, the result in experiment [2], in experiment [3] and in experiment [4] was Active.
Consider `CC1CC(C)CN(CCCOc2ccc(F)cc2)C1` (stereo not drawn), for which the MIC in experiment [1] stood at 15.6 µM (≈ 4.14 µg/mL).
`CCc1ccc(C(=O)CCCN2CCC(O)(c3ccc(Cl)cc3)CC2)cc1`: the MIC in experiment [1] amounted to 2 µM (≈ 0.772 µg/mL).
Same read-out and setting: the value for `Cc1ccc(C(=O)CCCN2CCC(O)(c3ccc(Cl)cc3)CC2)cc1` was 15.6 µM (≈ 5.8 µg/mL); that for `O=C(CCCN1CCC(O)(c2ccc(Cl)cc2)CC1)c1ccccc1` was 62.5 µM (≈ 22.4 µg/mL).
Consider `O=C(CCCN1CCC(O)(c2ccc(F)cc2)CC1)c1ccc(Cl)cc1`, for which the MIC in experiment [1] is more than 62.5 µM. Moreover, the outcome in experiment [2], in experiment [3] and in experiment [4] was Active.
With `O=C(CN1CCC(O)(c2ccc(Cl)cc2)CC1)c1ccc(F)cc1`, in experiment [1], the MIC was more than 62.5 µM.
For the molecule `O=C(CCCN1CCC(O)(c2ccc(Cl)cc2)CC1)c1ccc(Br)cc1`, the MIC in experiment [1] is more than 62.5 µM.
For `COc1ccc(C(=O)CCCN2CCC(O)(c3ccc(Br)cc3)CC2)cc1`, the MIC in experiment [1] was 62.5 µM (≈ 27 µg/mL).
Still for that read-out and setting: the same measure for `O=C(CCCN1CCC(O)(c2ccc(Br)cc2)CC1)c1ccc(F)cc1` [BROMPERIDOL]: 62.5 µM (≈ 26.3 µg/mL); for `CC(C)c1ccc(C(=O)CCCN2CCC(O)(c3ccc(Cl)cc3)CC2)cc1`: 1 µM (≈ 0.4 µg/mL).
On the same count and under the same terms, the value for `CC(C)(C)c1ccc(C(=O)CCCN2CCC(O)(c3ccc(F)cc3)CC2)cc1` was 15.6 µM (≈ 6.2 µg/mL); that for `CC1CC(C)CN(CCCC(=O)c2ccc(C(C)(C)C)cc2)C1` (stereo not drawn) was 31.3 µM (≈ 9.88 µg/mL); that for `COc1ccc(C(=O)CCCN2CCC(O)(c3ccc(Cl)cc3)CC2)cc1` was more than 62.5 µM.
Consider `CC(C)(C)c1ccc(C(=O)CCCN2CCC(O)(c3ccc(Cl)cc3)CC2)cc1`, for which the MIC in experiment [1] is 3.9 µM (≈ 1.61 µg/mL).
Same read-out and setting: the value for `Cc1ccc(S(=O)(=O)N2CCC(O)(c3ccc(Cl)cc3)CC2)cc1` was more than 62.5 µM; that for `O=C(CCCN1CCCCC1)c1ccc(F)cc1` [PRIMAPERONE] was more than 62.5 µM; that for `O=C(CCCN1CCC(O)(c2ccc(F)cc2)CC1)c1ccc(Br)cc1` was 62.5 µM (≈ 26.3 µg/mL).
Still for that read-out and setting: the value for `O=C(CCCN1CCC(O)(c2ccc(Cl)cc2)CC1)c1ccc(F)cc1` [HALOPERIDOL] was 62.5 µM (≈ 23.5 µg/mL); that for `CC(C)(C)c1ccc(C(=O)CCCN2CCC(O)(c3ccc(Br)cc3)CC2)cc1` was 3.9 µM (≈ 1.79 µg/mL).
Same read-out and setting: the same measure for `O=C(CCCN1CCC(O)(c2ccc(Br)cc2)CC1)c1ccc(Br)cc1`: more than 62.5 µM; for `CC1CCCCN1CCCOc1ccc(F)cc1` (stereo not drawn): 3.9 µM (≈ 0.98 µg/mL); for `O=C(CCCN1CCC(c2ccc(Cl)cc2)CC1)c1ccc(F)cc1`: 62.5 µM (≈ 22.5 µg/mL).
With `O=C(CCCN1CCC(O)CC1)c1ccc(F)cc1`, in experiment [1], the MIC was more than 62.5 µM.
Regarding `CC(=O)CCCN1CCC(O)(c2ccc(Cl)cc2)CC1`, the MIC in experiment [1] is more than 62.5 µM.
Still for that read-out and setting: the value for `O=C(CCCN1CCC(O)(c2ccccc2)CC1)c1ccc(F)cc1` was more than 62.5 µM.
Turning to `O=C(CCCN1CCC(O)(c2ccc(Br)cc2)CC1)c1ccccc1`, the MIC in experiment [1] was more than 62.5 µM.
